The text below walks through data of ChEMBL document CHEMBL3804827, “Synthesis, biological evaluation and structure-activity relationship of 2-styrylquinazolones as anti-tubercular agents” (Bioorg Med Chem Lett, 2016).

SMILES strings stand for the structures. ≈ marks a conversion by molar mass, not a printed value. Bounds are passed on as bounds.

One may read the MIC99 as the lowest concentration that inhibits either 99% of growth or 99% of the strains tested, depending on the study. In general, IC90 refers to the concentration at which the effect reaches the 90% level. One may read the MIC as the smallest concentration in the dilution series that meets the test's criterion for growth inhibition.

The subject of data set [1] is Mycobacterium tuberculosis. Description: Antimycobacterial activity against Mycobacterium tuberculosis H37Rv ATCC 27294 after 28 days by two fold serial dilution method. Conditions: H37Rv ATCC 27294, 672 h. Type of data set: functional. The procedure, abridged:
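M. tuberculosis H37Rv (ATCC 27294) in vitro; MIC taken as the lowest concentration in µg/mL giving 99% growth inhibition. Determined in triplicate at pH 7.4, with standard drugs (INH, R, E, Z, Cfx) run alongside.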

The nature of data set [2]: Selectivity index, ratio of cytotoxicity against HEK293T cells to MIC for Mycobacterium tuberculosis H37Rv ATCC 27294. Type of data set: toxicity, cell-based, HEK-293T. As to conditions: human, read-out: Selectivity Index. The method, boiled down:
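HEK-293T human embryonic kidney cells were exposed to 50 µg/mL and read by MTT as % inhibition. The index relates this cytotoxicity to the MIC against M. tuberculosis H37Rv ATCC 27294, defined as 99% growth inhibition.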

Data set [3] concerns Mycobacterium tuberculosis. Briefly: Antimycobacterial activity against Mycobacterium tuberculosis H37Rv ATCC 27294 after 7 days by Alamar blue assay. It is filed as functional. As to conditions: H37Rv ATCC 27294, 168 h. In general terms: Resazurin is reduced to fluorescent resorufin, in cell work by metabolically active cells.
Data set [4] can be described thus: Selectivity index, ratio of CC50 for African green monkey Vero cells to IC90 for Mycobacterium tuberculosis H37Rv ATCC 27294. It is filed as toxicity, cell-based. As to conditions: read-out: Selectivity Index.
For a further data set, the system named is Staphylococcus aureus. Description: Antibacterial activity against Staphylococcus aureus NRS70 after 16 to 20 hrs by two-fold serial dilution method. It is filed as functional.

The molecule `CSc1ccc(-n2c(/C=C/c3ccc(OC(C)=O)cc3)nc3ccccc3c2=O)cc1` yielded an MIC99 in data set [1] of 6.25 µg/mL (≈ 14.6 µM).

For the molecule `COc1cc(-n2c(/C=C/c3ccco3)nc3ccccc3c2=O)cc(OC)c1OC`, the MIC99 in data set [1] stood at 3.12 µg/mL (≈ 7.73 µM). Also, in data set [2], the selectivity ratio is > 16.

`O=c1c2ccccc2nc(/C=C/c2ccccc2)n1-c1ccc(Br)cc1`: in data set [1], the MIC99 stood at 6.25 µg/mL (≈ 15.5 µM). The selectivity ratio in data set [2] is > 8.

Take `O=c1c2ccccc2nc(/C=C/c2ccc(Cl)cc2)n1-c1ccc(Cl)cc1`: in data set [1], the MIC99 was > 25 µg/mL.

In data set [1], `COc1cc(-n2c(/C=C/c3cccs3)nc3ccccc3c2=O)cc(OC)c1OC` came in with an MIC99 of 6.25 µg/mL (≈ 14.9 µM). Also, the selectivity ratio in data set [2] was < 8.

For `O=c1c2ccccc2nc(/C=C/c2ccco2)n1-c1ccccc1`, the MIC99 in data set [1] was 12.5 µg/mL (≈ 39.8 µM).

Turning to `O=c1c2ccccc2nc(/C=C/c2ccccc2)n1-c1ccc(Cl)cc1`, the MIC99 in data set [1] worked out at 12.5 µg/mL (≈ 34.8 µM).

`COc1ccc(/C=C/c2nc3ccccc3c(=O)n2-c2cc(OC)c(OC)c(OC)c2)cc1` displayed an MIC99 in data set [1] of 12.5 µg/mL (≈ 28.1 µM).

`COc1ccc(/C=C/c2nc3ccccc3c(=O)n2-c2ccc(OC)cc2)cc1` gave an MIC99 in data set [1] of 1.56 µg/mL (≈ 4.06 µM). The selectivity ratio in data set [2] is > 32.

For `O=c1c2ccccc2nc(/C=C/c2ccccc2)n1-c1ccccc1`, the MIC99 in data set [1] is 3.12 µg/mL (≈ 9.63 µM). For the same molecule, the selectivity ratio in data set [2] is > 16.

In turn, `COc1ccc(/C=C/c2nc3ccccc3c(=O)n2-c2ccc(C)cc2)cc1` yielded an MIC99 in data set [1] of 12.5 µg/mL (≈ 33.9 µM).

The molecule `COc1cc(-n2c(/C=C/c3ccc(F)cc3)nc3ccccc3c2=O)cc(OC)c1OC` yielded an MIC99 in data set [1] of 6.25 µg/mL (≈ 14.5 µM). Further, the selectivity ratio in data set [2] was > 8.

Take `COc1cc(-n2c(/C=C/c3ccc(Cl)cc3)nc3ccccc3c2=O)cc(OC)c1OC`: the MIC99 in data set [1] was 3.12 µg/mL (≈ 6.96 µM). Besides, the selectivity ratio in data set [2] is > 16.

As for `CSc1ccc(-n2c(/C=C/c3ccc(F)cc3)nc3ccccc3c2=O)cc1`, the MIC99 in data set [1] stood at 12.5 µg/mL (≈ 32.2 µM).

Regarding `COc1cc(/C=C/c2nc3ccccc3c(=O)n2-c2ccc(SC)cc2)cc(OC)c1OC`, the MIC99 in data set [1] is > 25 µg/mL.

In data set [1], `COc1cc(-n2c(/C=C/c3ccccc3)nc3ccccc3c2=O)cc(OC)c1OC` gave an MIC99 of 0.78 µg/mL (≈ 1.88 µM). The selectivity ratio in data set [2] was > 64.

On to `O=c1c2ccccc2nc(/C=C/c2ccc(F)cc2)n1-c1ccc(F)cc1`, for which, in data set [1], the MIC99 was > 25 µg/mL.

In data set [1], `O=c1c2ccccc2nc(/C=C/c2ccc(F)cc2)n1-c1ccc(Br)cc1` gave an MIC99 of 6.25 µg/mL (≈ 14.8 µM).

As for `O=c1c2ccccc2nc(/C=C/c2ccc([N+](=O)[O-])o2)n1-c1cccc(O)c1`, it took 1.02 µg/mL (≈ 2.72 µM) to reach the 90% level in data set [3] (IC90). Besides, in data set [4], the selectivity ratio is > 14.7.

`COc1ccc(/C=C/c2nc3ccccc3c(=O)n2-c2ccccc2)cc1` displayed an MIC99 in data set [1] of 12.5 µg/mL (≈ 35.3 µM).

In data set [1], `O=c1c2ccccc2nc(/C=C/c2ccc(Cl)cc2)n1-c1ccc(Cc2ccccc2)cc1` showed an MIC99 of 3.12 µg/mL (≈ 6.96 µM).

For the molecule `N#Cc1ccc(/C=C/c2nc3ccccc3c(=O)n2-c2cccc(C(=O)O)c2)cc1`, the MIC with Staphylococcus aureus was determined as 2 µg/mL (≈ 5.08 µM).

As for `NC(=O)c1cnccn1` [PYRAZINAMIDE], the MIC99 in data set [1] is 6.25 µg/mL (≈ 50.8 µM).

As for `COc1ccc(-n2c(/C=C/c3ccco3)nc3ccccc3c2=O)cc1`, the MIC99 in data set [1] stood at 6.25 µg/mL (≈ 18.1 µM). Moreover, in data set [2], the selectivity ratio was < 8.

In data set [1], `CSc1ccc(-n2c(/C=C/c3cccs3)nc3ccccc3c2=O)cc1` returned an MIC99 of 6.25 µg/mL (≈ 16.6 µM). Moreover, in data set [2], the selectivity ratio is > 8.

`O=c1c2ccccc2nc(/C=C/c2ccc(F)cc2)n1-c1ccccc1` displayed an MIC99 in data set [1] of 25 µg/mL (≈ 73 µM).

`O=c1c2ccccc2nc(/C=C/c2c(O)cccc2O)n1-c1ccccc1`: the MIC99 in data set [1] is 6.25 µg/mL (≈ 17.5 µM). For the same molecule, in data set [2], the selectivity ratio was > 8.

With `COc1ccc(-n2c(/C=C/c3ccccc3)nc3ccccc3c2=O)cc1`, in data set [1], the MIC99 came to 1.56 µg/mL (≈ 4.4 µM). Further, in data set [2], the selectivity ratio was > 32.

Regarding `Cc1ccc(-n2c(/C=C/c3ccccc3)nc3ccccc3c2=O)cc1`, the MIC99 in data set [1] is > 25 µg/mL.

Molecule `CSc1ccc(/C=C/c2nc3ccccc3c(=O)n2-c2ccccc2)cc1` displayed an MIC99 in data set [1] of 3.12 µg/mL (≈ 8.44 µM). The selectivity ratio in data set [2] was < 16.

Molecule `O=c1c2ccccc2nc(/C=C/c2cccs2)n1-c1ccccc1` came in with an MIC99 in data set [1] of 3.12 µg/mL (≈ 9.46 µM). In addition, the selectivity ratio in data set [2] is < 16.

Molecule `O=c1c2ccccc2nc(/C=C/c2ccccc2)n1-c1ccc(F)cc1` showed an MIC99 in data set [1] of 25 µg/mL (≈ 73 µM).

As for `COc1cc(-n2c(/C=C/c3ccc(SC)cc3)nc3ccccc3c2=O)cc(OC)c1OC`, the MIC99 in data set [1] was determined as 0.4 µg/mL (≈ 0.869 µM). Further, the selectivity ratio in data set [2] is > 125.

`Cc1ccc(/C=C/c2nc3ccccc3c(=O)n2-c2ccc(C)cc2)cc1`: the MIC99 in data set [1] was 3.12 µg/mL (≈ 8.87 µM). Also, in data set [2], the selectivity ratio was > 16.

`CC[C@@H](CO)NCCN[C@@H](CC)CO` [ETHAMBUTOL]: in data set [1], the MIC99 stood at 1.56 µg/mL (≈ 7.64 µM).

In data set [1], `CSc1ccc(-n2c(/C=C/c3ccco3)nc3ccccc3c2=O)cc1` returned an MIC99 of 6.25 µg/mL (≈ 17.3 µM). For the same molecule, the selectivity ratio in data set [2] is > 8.

On to `Cc1ccc(-n2c(/C=C/c3ccc(F)cc3)nc3ccccc3c2=O)cc1`, for which the MIC99 in data set [1] is > 25 µg/mL.

For `CO[C@H]1/C=C/O[C@@]2(C)Oc3c(C)c(O)c4c(O)c(c(/C=N/N5CCN(C)CC5)c(O)c4c3C2=O)NC(=O)/C(C)=C\C=C\[C@H](C)[C@H](O)[C@@H](C)[C@@H](O)[C@@H](C)[C@H](OC(C)=O)[C@@H]1C` [RIFAMPIN], the MIC99 in data set [1] is 0.197 µg/mL (≈ 0.239 µM).

`COc1cc(/C=C/c2nc3ccccc3c(=O)n2-c2ccccc2)cc(OC)c1OC` registered an MIC99 in data set [1] of 0.78 µg/mL (≈ 1.88 µM). Besides, the selectivity ratio in data set [2] was > 64.

The molecule `NNC(=O)c1ccncc1` [ISONIAZID] yielded an MIC99 in data set [1] of 0.098 µg/mL (≈ 0.715 µM).

With `O=c1c2ccccc2nc(/C=C/c2ccc(Cl)cc2)n1-c1ccc(F)cc1`, the MIC99 in data set [1] was determined as 12.5 µg/mL (≈ 33.2 µM).

On to `Cc1ccc(-n2c(/C=C/c3ccc(Cl)cc3)nc3ccccc3c2=O)cc1`, for which the MIC99 in data set [1] is 25 µg/mL (≈ 67.1 µM).

In turn, `O=c1c2ccccc2nc(/C=C/c2ccc(F)cc2)n1-c1ccc(Cl)cc1` came in with an MIC99 in data set [1] of 6.25 µg/mL (≈ 16.6 µM). Further, the selectivity ratio in data set [2] was > 8.

In data set [1], `O=c1c2ccccc2nc(/C=C/c2ccc(OCc3ccccc3)cc2)n1-c1ccccc1` came in with an MIC99 of 12.5 µg/mL (≈ 29 µM).

Consider `O=c1c2ccccc2nc(/C=C/c2ccc([N+](=O)[O-])o2)n1CCCO`, for which the IC90 in data set [3] was < 0.1 µg/mL. The selectivity ratio in data set [4] is > 150.

As for `CSc1ccc(-n2c(/C=C/c3ccccc3)nc3ccccc3c2=O)cc1`, the MIC99 in data set [1] is 0.78 µg/mL (≈ 2.11 µM). Besides, in data set [2], the selectivity ratio was > 64.

`CSc1ccc(-n2c(/C=C/c3ccc(Cl)cc3)nc3ccccc3c2=O)cc1` showed an MIC99 in data set [1] of 12.5 µg/mL (≈ 30.9 µM).

On to `CSc1ccc(-n2c(/C=C/c3ccc(N(C)C)cc3)nc3ccccc3c2=O)cc1`, for which the MIC99 in data set [1] is 12.5 µg/mL (≈ 30.2 µM).

In the case of `O=c1c2ccccc2nc(/C=C/c2ccc(Cl)cc2)n1-c1ccccc1`, the MIC99 in data set [1] was 12.5 µg/mL (≈ 34.8 µM).

The molecule `Cc1ccc(/C=C/c2nc3ccccc3c(=O)n2-c2ccc(F)cc2)cc1` came in with an MIC99 in data set [1] of 6.25 µg/mL (≈ 17.5 µM). Moreover, the selectivity ratio in data set [2] is > 8.

In data set [1], `COc1ccc(-n2c(/C=C/c3ccc(Cl)cc3)nc3ccccc3c2=O)cc1` yielded an MIC99 of 3.12 µg/mL (≈ 8.04 µM). Also, the selectivity ratio in data set [2] was < 16.

With `COc1ccc(/C=C/c2nc3ccccc3c(=O)n2-c2ccc(SC)cc2)cc1`, the MIC99 in data set [1] is > 25 µg/mL.

For the molecule `COc1ccc(-n2c(/C=C/c3cccs3)nc3ccccc3c2=O)cc1`, the MIC99 in data set [1] was 1.56 µg/mL (≈ 4.33 µM). In data set [2], the selectivity ratio was > 32.
